This is an account of results in article PMC3159713 (Bioorganic & medicinal chemistry letters, 2011).

The target of data set [1] is Norwalk virus 3C protease (Norovirus, UniProt Q83883). Put plainly: Recombinant NV protease fluorogenic. It is filed as biochemical. To be noted: for IC50 column: designated inactive (percent inhibition < 25): incubated with the enzyme for 30 minutes at an [I]/[S] ratio of 25.
Data set [2] deals with Norwalk norovirus (NV replicon-harboring HG23 cells). Put plainly: Cell-based NV replicon system. Further details: species or system Norwalk virus. To be noted: NV genome levels at 24 hr post-treatment. In outline: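 Norwalk virus replicon-harbouring HG23 cells, 1 day old and 80-90% confluent, were treated with the test compound from 0 (mock-DMSO) to 320 μM. NV genome was measured by qRT-PCR. ED50 was determined from NV genome levels at 24 hr post-treatment.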
(In general: A replicon is a self-replicating genome or part of one, used to study replication in cells.)

Data set [3] deals with HG23 cells. Briefly: Cell cytotoxicity assay kit in HG23 cells. It counts as cell-based. The note with it: 48 hr of treatment.
Data set [4] has as its system murine norovirus (MNV). Briefly: Murine norovirus replication in RAW267.4 cells. It is filed as cell-based, murine norovirus-1 (MNV-1). To be noted: MNV-1 at MOI of 2, TCID50 assay.

Molecules are shown by their SMILES. Some results are limits rather than exact numbers.

Chain of Norwalk virus 3C protease (Q83883 1101-1281): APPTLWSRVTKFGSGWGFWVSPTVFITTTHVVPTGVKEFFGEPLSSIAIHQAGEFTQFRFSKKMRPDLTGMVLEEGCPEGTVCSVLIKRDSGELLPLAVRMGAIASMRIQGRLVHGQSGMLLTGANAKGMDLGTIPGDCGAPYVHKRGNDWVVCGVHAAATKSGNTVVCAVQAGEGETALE

`CC(C)C[C@H](NC(=O)OCc1ccccc1)C(=O)N[C@H](CO)CC1CCNC1=O` (some centres unmarked) [Compound 3]: the “IC50 column: designated inactive (percent inhibition < 25)” value (from here on “IC50 column … (percent inhibition < 25)”) in data set [1] is “Inactive ^a”.

In the case of `CC(C)C[C@H](NC(=O)CNC(=O)OCc1ccccc1)C(=O)N[C@H](C=O)CC1CCNC1=O` (some centres unmarked) [Compound 5], the “ED50 (effective dose that inhibits 50% of norovirus replication)” value in data set [2] is 7.8 µM. Also, the “TD50 (median toxic dose)” value in data set [3] was over 320 µM. For the same compound, in data set [4], the “ED50, replication of murine norovirus (MNV)” value worked out at 20.3 µM.

Turning to `CC(C)C[C@H](NC(=O)CNC(=O)OCc1ccccc1)C(=O)N[C@H](CO)CC1CCNC1=O` (some centres unmarked) [Compound 6], the “IC50 column … (percent inhibition < 25)” value in data set [1] is “Inactive ^a”.

As to `CC(C)C[C@H](NC(=O)OCc1ccccc1)C(=O)N[C@@H](CC1CCNC1=O)C(=O)C(=O)NC(C)C` (some centres unmarked) [Compound 10], in data set [1], the “Inhibition of Norwalk virus 3C protease (in words)” value (from here on “Inhibition … (in words)”) is “devoid of inhibitory activity” and the “IC50 column … (percent inhibition < 25)” value was “Inactive ^a”.

As to `O=C[C@H](CC1CCNC1=O)NC(=O)[C@H](Cc1ccccc1)NC(=O)N1CCOCC1` (some centres unmarked) [Compound 2], the “IC50 column … (percent inhibition < 25)” value in data set [1] is “Inactive ^a”.

In the case of `CCCC[C@H](NC(=O)CNC(=O)OCc1ccccc1)C(=O)N[C@H](CO)CC1CCNC1=O` (some centres unmarked) [Compound 8], the “IC50 column … (percent inhibition < 25)” value in data set [1] is given as “Inactive ^a”.

For the compound `CC(C)C[C@H](NC(=O)OCc1ccccc1)C(=O)N[C@H](C=O)CC1CCNC1=O` (some centres unmarked) [Compound 4], in data set [1], the “Inhibition … (in words)” value is “dose-dependent inhibition”. Besides, the “ED50 (effective dose that inhibits 50% of norovirus replication)” value in data set [2] stood at 2.1 µM. In addition, the “TD50 (median toxic dose)” value in data set [3] was over 320 µM. In addition, the “ED50, replication of murine norovirus (MNV)” value in data set [4] amounted to 5.5 µM.

For the compound `CCCC[C@H](NC(=O)CNC(=O)OCc1ccccc1)C(=O)N[C@H](C=O)CC1CCNC1=O` (some centres unmarked) [Compound 7], the “Inhibition … (in words)” value in data set [1] was “sub-micromolar inhibitor”.
